In ChEMBL document CHEMBL1157254, “Metabolites of the "smoke tree", Dalea spinosa, potentiate antibiotic activity against multidrug-resistant Staphylococcus aureus” (2006):
The source made the active and inactive calls. No cut-off for these calls is given here.

Columns and labels:
[1] = test system: Pseudomonas aeruginosa; experiment: Antimicrobial activity against Pseudomonas aeruginosa PA14 by twofold serial dilution method; assay type: functional
[2] = test system: Saccharomyces cerevisiae; experiment: Antimicrobial activity against Saccharomyces cerevisiae BY4742 by twofold serial dilution method; assay type: functional
[3] = test system: Candida albicans; experiment: Antimicrobial activity against Candida albicans F5 by twofold serial dilution method; assay type: functional
[4] = test system: Staphylococcus aureus; experiment: Inhibition of MDR protein in wild-type Staphylococcus aureus 8325-4 assessed as potentiation of antimicrobial activity of berberine after 18 hrs by twofold serial dilution method
[5] = target: T1, Quinolone resistance protein NorA (Staphylococcus aureus) (UniProt P0A0J7); experiment: Inhibition of NorA efflux pump in wild-type Staphylococcus aureus 8325-4 assessed as fold reduction of berberine MIC at 48 uM by twofold serial dilution method
T1 sequence (whole entry): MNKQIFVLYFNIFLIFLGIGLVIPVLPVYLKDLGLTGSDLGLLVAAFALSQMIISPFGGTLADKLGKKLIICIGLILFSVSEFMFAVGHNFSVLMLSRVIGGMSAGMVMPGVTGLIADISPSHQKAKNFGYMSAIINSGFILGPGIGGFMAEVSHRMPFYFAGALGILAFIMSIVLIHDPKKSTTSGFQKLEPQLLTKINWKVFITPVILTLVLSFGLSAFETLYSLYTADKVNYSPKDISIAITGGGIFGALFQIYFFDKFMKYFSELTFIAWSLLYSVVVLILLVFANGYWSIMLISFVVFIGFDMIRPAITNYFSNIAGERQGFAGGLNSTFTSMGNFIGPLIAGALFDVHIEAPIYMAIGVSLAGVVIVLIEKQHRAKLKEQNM
Outline: (§1)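 Checkerboard assay in 96-well plates. Berberine is diluted 2-fold from 30 to 0.5 µg/mL (89-1.5 µM) across rows, and plant compound from 15 to 0.015 µg/mL across columns, with single-agent dilution series on each plate. Inoculum 5 × 10⁶ CFU/mL, 24 h at 37 °C, growth read at A600. Result is the fold reduction in berberine MIC.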

[6] = target: T1, Quinolone resistance protein NorA (Staphylococcus aureus); experiment: Inhibition of NorA efflux pump in Staphylococcus aureus K1758 mutant assessed as fold reduction of berberine MIC at 48 uM by twofold serial dilution method; outline: as §1
[7] = test system: Enterococcus faecalis; experiment: Antimicrobial activity against Enterococcus faecalis V583 by twofold serial dilution method; assay type: functional
[8] = target: T1, Quinolone resistance protein NorA (Staphylococcus aureus); experiment: Inhibition of NorA efflux pump in Staphylococcus aureus K2361 mutant overexpressing NorA assessed as potentiation of berberine-induced antimicrobial activity at 48 uM by twofold serial dilution method; outline: as §1
[9] = test system: Staphylococcus aureus; experiment: Antimicrobial activity against wild-type Staphylococcus aureus 8325-4 by twofold serial dilution method; assay type: functional
[10] = test system: Escherichia coli; experiment: Antimicrobial activity against wild-type Escherichia coli K12 by twofold serial dilution method; assay type: functional
[11] = target: T1, Quinolone resistance protein NorA (Staphylococcus aureus); experiment: Inhibition of NorA efflux pump in wild-type Staphylococcus aureus 8325-4 assessed as fold reduction of berberine MIC at 42 uM by twofold serial dilution method; outline: as §1
[12] = target: T1, Quinolone resistance protein NorA (Staphylococcus aureus); experiment: Inhibition of NorA efflux pump in Staphylococcus aureus K2361 mutant overexpressing NorA assessed as potentiation of berberine-induced antimicrobial activity at 42 uM by twofold serial dilution method; outline: as §1
[13] = test system: Staphylococcus aureus; experiment: Antimicrobial activity against NorA knockout Staphylococcus aureus K1758 mutant; assay type: functional
[14] = test system: Staphylococcus aureus; experiment: Antimicrobial activity against wild-type Staphylococcus aureus 8325-4; assay type: functional
Outline: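 Wild-type S. aureus 8325-4 grown in Mueller-Hinton broth and inoculated at 10⁵ cells/mL. Test compound serially diluted 2-fold from 50 µg/mL ([…]). Incubated 18 h at 37 °C. Growth read as absorbance at 600 nm. Triplicate, following NCCLS recommendations.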

[15] = test system: Staphylococcus aureus; experiment: Antimicrobial activity against Staphylococcus aureus K2361 mutant overexpressing NorA; assay type: functional
[16] = target: T1, Quinolone resistance protein NorA (Staphylococcus aureus); experiment: Inhibition of NorA efflux pump in wild-type Staphylococcus aureus 8325-4 assessed as fold reduction of berberine MIC at 56 uM by twofold serial dilution method; outline: as §1
[17] = target: T1, Quinolone resistance protein NorA (Staphylococcus aureus); experiment: Inhibition of NorA efflux pump in Staphylococcus aureus K1758 mutant assessed as fold reduction of berberine MIC at 56 uM by twofold serial dilution method; outline: as §1
[18] = target: T1, Quinolone resistance protein NorA (Staphylococcus aureus); experiment: Inhibition of NorA efflux pump in Staphylococcus aureus K2361 mutant overexpressing NorA assessed as potentiation of berberine-induced antimicrobial activity at 56 uM by twofold serial dilution method; outline: as §1

Compound	MIC [1] [µM]	MIC [2] [µM]	MIC [3] [µM]	Activity [4]	fold change (FC) [5]	fold change (FC) [6]	MIC [7] [µM]	Activity [8]	MIC [9] [µM]	MIC [10] [µM]	fold change (FC) [11]	Activity [12]	MIC [13] [µM]	MIC [14] [µM]	MIC [15] [µM]	fold change (FC) [16]	fold change (FC) [17]	Activity [18]
COc1cc(O)ccc1-c1oc2cc3c(cc2c1C=O)OCO3 [SPINOSAN A]	> 140	> 140	> 140	Active	8	15	> 140	inactive	> 140	> 140	–	–	–	–	–	–	–	–
COc1cc(OC(C)=O)ccc1-c1oc2cc3c(cc2c1C=O)OCO3 [SPINOSAN A ACETATE]	> 140	> 140	> 140	Active	–	–	> 140	–	> 140	> 140	62	Active	–	–	–	–	–	–
COc1ccc(-c2coc3cc(O)c(OC)cc3c2=O)c(O)c1	> 140	> 140	> 140	Active	–	–	> 140	inactive	> 140	> 140	–	–	–	–	–	–	–	–
COc1ccc2c(C=O)c(-c3ccc(O)cc3OC)oc2c1 [SPINOSAN B]	> 140	> 140	> 140	inactive	–	–	> 140	–	> 140	> 140	–	–	–	–	–	–	–	–
COc1ccc2cc3[n+](cc2c1OC)CCc1cc2c(cc1-3)OCO2 [BERBERINE CHLORIDE]	–	–	–	–	–	–	–	–	–	–	–	–	89	372	> 1490	–	–	–
COc1ccc2c(c1)O[C@@H]1c3ccc(O)cc3OC[C@H]21	> 140	> 140	> 140	Active	–	–	> 140	–	> 140	> 140	–	–	–	–	–	4	4	inactive
COc1ccc2c(c1)O[C@@H]1c3ccc(OC)c(O)c3OC[C@H]21	> 140	> 140	> 140	inactive	–	–	> 140	–	> 140	> 140	–	–	–	–	–	–	–	–
